The results in this text go back to ChEMBL document CHEMBL3580565, “Synthesis and Biological Evaluation of Cyclopentaquinoline Derivatives as Nonsteroidal Glucocorticoid Receptor Antagonists” (J Med Chem, 2015).

The structures appear in SMILES notation. A value given as a limit tells only on which side of the number the result lay.

As a reminder, the AUC(0-t) is the area under the concentration-time curve up to a stated or last time point. Usually Tmax stands for the time from dosing to the highest level. For orientation: Ki means the dissociation constant of the complex between target and ligand, obtained from inhibition or displacement. As a reminder, the clearance is the rate of elimination divided by the concentration. In general, AUC(0-inf) refers to the area under the concentration-time curve extrapolated to infinity. Broadly, the half-life is the time needed for the level to fall by half in the phase considered.

In data set [1] the test system is Rattus norvegicus. Nature of the data set: Antidepressant-like activity in Wistar rat assessed as decrease in immobility time at 10 mg/kg, po administered at 1, 5, 23.5 hrs prior to testing measured for 5 mins by forced swimming test relative to vehicle-treated control. Details: scale not given: the % may be the effect or the level left. Format: functional.
Data set [2] is described as follows: AUC (0 to t) in Sprague-Dawley rat at 10 mg/kg, po by LC/MS/MS analysis. To be noted: in vivo. The data set is classed as ADME, organism-based. The method, boiled down: (§1)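 Male Sprague–Dawley rats dosed orally (n = 4). Jugular vein blood sampled at 0.25, 0.5, 1, 2, 4, 6 and 24 h into heparin, plasma obtained by centrifugation. Concentrations determined by LC/MS/MS.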

Data set [3] concerns Rattus norvegicus. Briefly: Antidepressant-like activity in Wistar rat assessed as immobility time at 30 mg/kg, po administered at 1, 5, 23.5 hrs prior to testing measured for 5 mins by forced swimming test (reference value: 211.3 to 232.2 secs). The data set is classed as functional.
The nature of data set [4]: Tmax in Sprague-Dawley rat at 10 mg/kg, po by LC/MS/MS analysis. Format: ADME, organism-based. The following applies: in vivo. The method, boiled down: as §1
A further data set deals with Plasma. Nature of the data set: Unbound plasma concentration in Sprague-Dawley rat at 30 mg/kg, po measured at 1 hr by LC/MS/MS analysis. The data set is classed as ADME, organism-based. The following applies: in vivo. A digest of the protocol: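 Male SD rats given 30 mg/kg orally (n = 3 per time point), killed at 1 and 3 h. Heparinized blood collected for plasma; brain rinsed in saline, weighed, homogenized in five volumes (w/v) saline. Plasma and brain levels by LC/MS/MS. Kp,uu,brain is the ratio of unbound brain to unbound plasma concentration.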

The next data set deals with T1, Androgen receptor (Homo sapiens, UniProt P10275).
T1 sequence (P10275 whole entry): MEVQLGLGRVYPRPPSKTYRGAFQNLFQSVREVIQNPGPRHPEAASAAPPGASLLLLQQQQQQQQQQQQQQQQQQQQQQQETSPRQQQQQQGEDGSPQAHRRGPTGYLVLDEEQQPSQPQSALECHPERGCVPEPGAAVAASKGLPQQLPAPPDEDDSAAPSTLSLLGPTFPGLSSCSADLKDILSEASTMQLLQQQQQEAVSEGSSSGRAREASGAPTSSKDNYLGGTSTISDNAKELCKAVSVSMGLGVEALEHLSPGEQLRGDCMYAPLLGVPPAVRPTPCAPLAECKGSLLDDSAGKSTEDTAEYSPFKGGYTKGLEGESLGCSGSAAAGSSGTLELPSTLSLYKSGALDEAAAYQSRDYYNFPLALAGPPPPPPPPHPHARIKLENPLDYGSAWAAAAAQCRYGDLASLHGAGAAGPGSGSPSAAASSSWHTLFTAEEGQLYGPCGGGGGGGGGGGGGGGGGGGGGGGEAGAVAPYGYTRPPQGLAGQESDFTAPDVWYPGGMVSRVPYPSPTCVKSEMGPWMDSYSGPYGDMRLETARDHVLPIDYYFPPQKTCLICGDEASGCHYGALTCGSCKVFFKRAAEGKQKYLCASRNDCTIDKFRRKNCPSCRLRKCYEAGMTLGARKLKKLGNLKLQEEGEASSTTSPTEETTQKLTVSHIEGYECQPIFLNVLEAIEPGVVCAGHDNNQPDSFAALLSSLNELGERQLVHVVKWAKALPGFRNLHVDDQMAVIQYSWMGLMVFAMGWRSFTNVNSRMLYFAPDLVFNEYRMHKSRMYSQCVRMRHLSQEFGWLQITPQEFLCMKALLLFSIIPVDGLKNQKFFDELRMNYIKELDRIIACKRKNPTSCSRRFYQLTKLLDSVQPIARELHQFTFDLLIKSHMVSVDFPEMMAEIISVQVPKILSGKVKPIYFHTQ
Nature of the data set: Displacement of [3H]methyltrienolone from cytosolic fraction of androgen receptor in human […] cells after 24 hrs by scintillation counting analysis. The data set is classed as cell-based. A digest of the protocol: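 Assay run at Cerep. Binding of [³H]methyltrienolone to cytosolic androgen receptor from LNCaP cells.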
In general terms: Loss of bound radioactivity is the signal in a displacement assay; it reports binding, not function.

A further data set deals with Estrogen receptor beta (Homo sapiens, UniProt Q92731). Briefly: Displacement of fluormone ES2 from human recombinant estrogen receptor-beta expressed in insect Hi5 cells after 120 mins by fluorescence polarization assay. Details: species or system BTI-TN-5B1-4. A digest of the protocol: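 Assay run at Cerep. Fluorescence polarization with Fluormone ES2 tracer, using recombinant human ERα expressed in Sf9 cells and ERβ expressed in Hi5 cells.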
Chain of Estrogen receptor beta (Q92731 whole entry): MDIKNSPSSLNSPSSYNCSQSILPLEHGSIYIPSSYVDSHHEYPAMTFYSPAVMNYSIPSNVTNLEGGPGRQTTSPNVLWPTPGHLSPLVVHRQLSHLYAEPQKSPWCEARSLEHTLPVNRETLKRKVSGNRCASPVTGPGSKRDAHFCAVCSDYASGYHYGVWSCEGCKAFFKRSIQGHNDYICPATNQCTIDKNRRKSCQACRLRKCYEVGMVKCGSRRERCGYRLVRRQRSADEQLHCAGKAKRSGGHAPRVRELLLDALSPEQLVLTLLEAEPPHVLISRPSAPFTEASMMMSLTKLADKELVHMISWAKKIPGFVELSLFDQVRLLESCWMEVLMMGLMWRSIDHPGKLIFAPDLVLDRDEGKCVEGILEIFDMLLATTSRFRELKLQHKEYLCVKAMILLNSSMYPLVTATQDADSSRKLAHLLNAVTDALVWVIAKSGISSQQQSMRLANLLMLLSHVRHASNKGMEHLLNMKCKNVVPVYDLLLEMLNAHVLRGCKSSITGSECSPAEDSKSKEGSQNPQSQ

Data set [5] concerns Rattus norvegicus. Nature of the data set: Antidepressant-like activity in Wistar rat assessed as immobility time at 10 mg/kg, po administered at 1, 5, 23.5 hrs prior to testing measured for 5 mins by forced swimming test (reference value: 211.3 to 232.2 secs). Format: functional.
Data set [6] in a line: Total clearance in Sprague-Dawley rat at 1 mg/kg, iv by LC/MS/MS analysis. The data set is classed as ADME, organism-based. The following applies: in vivo. A digest of the protocol:
(§2)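 Single intravenous dose to male Sprague–Dawley rats (n = 4). Jugular vein blood drawn at 0.05, 0.25, 0.5, 1, 2, 4, 8 and 24 h, heparin anticoagulant, plasma separated by centrifugation. Plasma drug level measured by LC/MS/MS.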

Data set [7] can be described thus: AUC (0 to infinity) in Sprague-Dawley rat at 10 mg/kg, po by LC/MS/MS analysis. Format: ADME, organism-based. Details: dose 10 mg/kg, time infinity, route oral. The following applies: in vivo. A digest of the protocol: as §1
Data set [8] in a line: Half life in Sprague-Dawley rat at 1 mg/kg, iv by LC/MS/MS analysis. To be noted: in vivo. The data set is classed as ADME, organism-based. The method, boiled down: as §2
Data set [9] can be described thus: AUC (0 to infinity) in Sprague-Dawley rat at 1 mg/kg, iv by LC/MS/MS analysis. The data set is classed as ADME, organism-based. Further details: dose 1 mg/kg, route intravenous, time infinity. To be noted: in vivo. The method, boiled down: as §2
Data set [10] has as its system Rattus norvegicus. Briefly: Antidepressant-like activity in Wistar rat assessed as decrease in immobility time at 30 mg/kg, po administered at 1, 5, 23.5 hrs prior to testing measured for 5 mins by forced swimming test relative to vehicle-treated control. Format: functional. Details: scale not given: the % may be the effect or the level left.

With `Cc1noc(C)c1-c1cc2c(c3c1CCC3)NC(C)(C)C(=O)C2(C)C`, the Activity turned out to be 89.1% in the data set with Rattus norvegicus [1] and 75.9% with Rattus norvegicus [10]. This compound also returned an AUC(0-t) in data set [2] of 2420 ng·h/mL. For the same compound, the values for the Time in the data set on Rattus norvegicus [3] and in the data set on Rattus norvegicus [5] were 170.7 s and 206.8 s, respectively. In addition, the Tmax in data set [4] is 3.5 h. The “Cp(f)” value in the data set with Plasma is 14.1 nM. In addition, the Ki at Androgen receptor and at Estrogen receptor beta was more than 2300 nM throughout. The same compound showed a clearance in data set [6] of 37.1 mL/min/kg. For the same compound, the results for the AUC(0-inf) in [7] and in [9] were 2720 ng·h/mL and 460 ng·h/mL, respectively. The same compound had a half-life in data set [8] of 3.2 h.
